ChEMBL document CHEMBL2311404, “Synthesis, antibacterial activity and docking of 14-membered 9-O-(3-arylalkyl) oxime 11,12-cyclic carbonate ketolides” (2013)
Converted amounts (≈) assume the structure as drawn.

Tests used:
Format in all cases: functional
[1] = tested on: Staphylococcus epidermidis; test: Antibacterial activity against methicillin-susceptible, inducible MLS-resistant Staphylococcus epidermidis E 1 by broth microdilution method
Method in brief: (§1)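 Clinical isolates confirmed by 16S rDNA sequencing. MIC determined by broth microdilution following CLSI recommendations. Quality-control strains were S. aureus ATCC 29213 and S. pneumoniae ATCC 49619. Azithromycin and clarithromycin were run in parallel as reference agents.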

Staphylococcus aureus [2] = test: Antibacterial activity against methicillin-resistant, inducible MLS-resistant Staphylococcus aureus PU 32 expressing ermA gene by broth microdilution method; method in brief: as §1
Streptococcus pneumoniae [3] = test: Antibacterial activity against penicillin-susceptible, constitutive MLS-resistant Streptococcus pneumoniae PU 27 expressing erm gene by broth microdilution method; method in brief: as §1
Streptococcus pneumoniae [4] = test: Antibacterial activity against penicillin-resistant, constitutive MLS-resistant Streptococcus pneumoniae PU 11 expressing erm and mef genes by broth microdilution method; method in brief: as §1
Streptococcus pneumoniae [5] = test: Antibacterial activity against erythromycin-sensitive Streptococcus pneumoniae ATCC 49619 by broth microdilution method
Method in brief: (§2)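 MIC by broth microdilution following CLSI recommendations. Clinical isolates were identified by 16S rDNA sequencing and labeled by genotype and phenotype. S. aureus ATCC 29213 and S. pneumoniae ATCC 49619 served as control strains, with azithromycin and clarithromycin as reference agents.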

Streptococcus pyogenes [6] = test: Antibacterial activity against erythromycin-susceptible Streptococcus pyogenes A3 by broth microdilution method; method in brief: as §2
Staphylococcus aureus [7] = test: Antibacterial activity against erythromycin-susceptible Staphylococcus aureus ATCC 29213 by broth microdilution method; method in brief: as §2
[8] = tested on: Staphylococcus epidermidis; test: Antibacterial activity against methicillin-resistant, constitutive MLS-resistant Staphylococcus epidermidis E 2 by broth microdilution method; method in brief: as §1
Staphylococcus aureus [9] = test: Antibacterial activity against methicillin-resistant, constitutive MLS-resistant Staphylococcus aureus PU 20 expressing ermC gene by broth microdilution method; method in brief: as §1
Staphylococcus hominis [10] = test: Antibacterial activity against methicillin-resistant, inducible MLS-resistant, coagulase-deficient Staphylococcus hominis E 3 by broth microdilution method; method in brief: as §1
Streptococcus pneumoniae [11] = test: Antibacterial activity against penicillin-susceptible Streptococcus pneumoniae PU 09 expressing mef gene by broth microdilution method; method in brief: as §2
Staphylococcus aureus [12] = test: Antibacterial activity against methicillin-sensitive, inducible MLS-resistant Staphylococcus aureus PU 64 expressing ermA gene by broth microdilution method; method in brief: as §1
Streptococcus pyogenes [13] = test: Antibacterial activity against constitutive MLS-resistant Streptococcus pyogenes A2 by broth microdilution method; method in brief: as §1
[14] = tested on: Streptococcus dysgalactiae; test: Antibacterial activity against erythromycin-resistant Streptococcus dysgalactiae A1 expressing efflux pump by broth microdilution method; method in brief: as §1
[15] = tested on: Staphylococcus haemolyticus; test: Antibacterial activity against methicillin-resistant, constitutive MLS-resistant, coagulase-deficient Staphylococcus haemolyticus PU 19 expressing ermA gene by broth microdilution method; method in brief: as §1
Staphylococcus hominis [16] = test: Ratio of clarithromycin MIC to compound MIC for methicillin-resistant, inducible MLS-resistant, coagulase-deficient Staphylococcus hominis E 3
[17] = tested on: Staphylococcus epidermidis; test: Ratio of clarithromycin MIC to compound MIC for methicillin-resistant, constitutive MLS-resistant Staphylococcus epidermidis E 2
Streptococcus pyogenes [18] = test: Ratio of azithromycin MIC to compound MIC for constitutive MLS-resistant Streptococcus pyogenes A2
[19] = tested on: Staphylococcus haemolyticus; test: Ratio of azithromycin MIC to compound MIC for methicillin-resistant, constitutive MLS-resistant, coagulase-deficient Staphylococcus haemolyticus PU 19 expressing ermA gene
Streptococcus pneumoniae [20] = test: Ratio of clarithromycin MIC to compound MIC for penicillin-resistant, constitutive MLS-resistant Streptococcus pneumoniae PU 11 expressing erm and mef genes
[21] = tested on: Staphylococcus epidermidis; test: Ratio of azithromycin MIC to compound MIC for methicillin-susceptible, inducible MLS-resistant Staphylococcus epidermidis E 1
Streptococcus pyogenes [22] = test: Ratio of clarithromycin MIC to compound MIC for constitutive MLS-resistant Streptococcus pyogenes A2
[23] = tested on: Staphylococcus epidermidis; test: Ratio of clarithromycin MIC to compound MIC for methicillin-susceptible, inducible MLS-resistant Staphylococcus epidermidis E 1
[24] = tested on: Streptococcus dysgalactiae; test: Ratio of clarithromycin MIC to compound MIC for erythromycin-resistant Streptococcus dysgalactiae A1 expressing efflux pump
Staphylococcus hominis [25] = test: Ratio of azithromycin MIC to compound MIC for methicillin-resistant, inducible MLS-resistant, coagulase-deficient Staphylococcus hominis E 3
Streptococcus pneumoniae [26] = test: Ratio of clarithromycin MIC to compound MIC for penicillin-susceptible Streptococcus pneumoniae PU 09 expressing mef gene
[27] = tested on: Staphylococcus haemolyticus; test: Ratio of clarithromycin MIC to compound MIC for methicillin-resistant, constitutive MLS-resistant, coagulase-deficient Staphylococcus haemolyticus PU 19 expressing ermA gene
Streptococcus pneumoniae [28] = test: Ratio of azithromycin MIC to compound MIC for penicillin-resistant, constitutive MLS-resistant Streptococcus pneumoniae PU 11 expressing erm and mef genes
[29] = tested on: Staphylococcus epidermidis; test: Ratio of azithromycin MIC to compound MIC for methicillin-resistant, constitutive MLS-resistant Staphylococcus epidermidis E 2

| SMILES | MIC [1] | MIC (Staphylococcus aureus [2]) | MIC (Streptococcus pneumoniae [3]) | MIC (Streptococcus pneumoniae [4]) | MIC (Streptococcus pneumoniae [5]) | MIC (Streptococcus pyogenes [6]) | MIC (Staphylococcus aureus [7]) | MIC [8] | MIC (Staphylococcus aureus [9]) | MIC (Staphylococcus hominis [10]) | MIC (Streptococcus pneumoniae [11]) | MIC (Staphylococcus aureus [12]) | MIC (Streptococcus pyogenes [13]) | MIC [14] | MIC [15] | further results |
| --- | --- | --- | --- | --- | --- | --- | --- | --- | --- | --- | --- | --- | --- | --- | --- | --- |
| CC[C@H]1OC(=O)[C@H](C)[C@@H](O[C@H]2C[C@@](C)(OC)[C@@H](O)[C@H](C)O2)[C@H](C)[C@@H](O[C@@H]2O[C@H](C)C[C@H](N(C)C)[C@H]2O)[C@](C)(O)C[C@@H](C)CN(C)[C@H](C)[C@@H](O)[C@]1(C)O [AZITHROMYCIN] | > 256 µg/mL | 8 µg/mL (≈ 10.7 µM) | 64 µg/mL (≈ 85.4 µM) | > 256 µg/mL | 0.25 µg/mL (≈ 0.334 µM) | 0.125 µg/mL (≈ 0.167 µM) | 1 µg/mL (≈ 1.34 µM) | > 256 µg/mL | > 256 µg/mL | > 256 µg/mL | 8 µg/mL (≈ 10.7 µM) | 8 µg/mL (≈ 10.7 µM) | > 256 µg/mL | 32 µg/mL (≈ 42.7 µM) | > 256 µg/mL | – |
| CC[C@H]1OC(=O)[C@H](C)C(=O)[C@H](C)[C@@H](O[C@@H]2O[C@H](C)C[C@H](N(C)C)[C@H]2O)[C@](C)(OC)C[C@@H](C)/C(=N\OCCCc2cncc3ccccc23)[C@H](C)[C@H]2OC(=O)O[C@@]21C | 0.25 µg/mL (≈ 0.313 µM) | 0.5 µg/mL (≈ 0.627 µM) | 1 µg/mL (≈ 1.25 µM) | 32 µg/mL (≈ 40.1 µM) | 0.032 µg/mL (≈ 0.0401 µM) | 0.016 µg/mL (≈ 0.0201 µM) | 0.125 µg/mL (≈ 0.157 µM) | > 256 µg/mL | > 256 µg/mL | 0.5 µg/mL (≈ 0.627 µM) | 0.5 µg/mL (≈ 0.627 µM) | 0.25 µg/mL (≈ 0.313 µM) | 64 µg/mL (≈ 80.2 µM) | 0.25 µg/mL (≈ 0.313 µM) | > 256 µg/mL | – |
| CC[C@H]1OC(=O)[C@H](C)C(=O)[C@H](C)[C@@H](O[C@@H]2O[C@H](C)C[C@H](N(C)C)[C@H]2O)[C@](C)(OC)C[C@@H](C)/C(=N\OC/C=C/c2cnc3ccccc3c2)[C@H](C)[C@H]2OC(=O)O[C@@]21C | 0.032 µg/mL (≈ 0.0402 µM) | 0.5 µg/mL (≈ 0.628 µM) | 0.125 µg/mL (≈ 0.157 µM) | 32 µg/mL (≈ 40.2 µM) | 0.016 µg/mL (≈ 0.0201 µM) | ≤ 0.008 µg/mL | 0.25 µg/mL (≈ 0.314 µM) | > 256 µg/mL | > 256 µg/mL | 0.064 µg/mL (≈ 0.0804 µM) | 0.25 µg/mL (≈ 0.314 µM) | 0.064 µg/mL (≈ 0.0804 µM) | 32 µg/mL (≈ 40.2 µM) | 0.25 µg/mL (≈ 0.314 µM) | > 256 µg/mL | – |
| CC[C@H]1OC(=O)[C@H](C)C(=O)[C@H](C)[C@@H](O[C@@H]2O[C@H](C)C[C@H](N(C)C)[C@H]2O)[C@](C)(OC)C[C@@H](C)/C(=N\OCC#Cc2ccc3ncccc3c2)[C@H](C)[C@H]2OC(=O)O[C@@]21C | 0.032 µg/mL (≈ 0.0403 µM) | 0.125 µg/mL (≈ 0.157 µM) | 0.25 µg/mL (≈ 0.315 µM) | 64 µg/mL (≈ 80.6 µM) | 0.016 µg/mL (≈ 0.0202 µM) | ≤ 0.008 µg/mL | 0.125 µg/mL (≈ 0.157 µM) | > 256 µg/mL | 64 µg/mL (≈ 80.6 µM) | 0.125 µg/mL (≈ 0.157 µM) | 0.25 µg/mL (≈ 0.315 µM) | 0.125 µg/mL (≈ 0.157 µM) | 64 µg/mL (≈ 80.6 µM) | 0.25 µg/mL (≈ 0.315 µM) | 64 µg/mL (≈ 80.6 µM) | – |
| CC[C@H]1OC(=O)[C@H](C)C(=O)[C@H](C)[C@@H](O[C@@H]2O[C@H](C)C[C@H](N(C)C)[C@H]2O)[C@](C)(OC)C[C@@H](C)/C(=N\OCC#Cc2cncc3ccccc23)[C@H](C)[C@H]2OC(=O)O[C@@]21C | 0.016 µg/mL (≈ 0.0202 µM) | 0.032 µg/mL (≈ 0.0403 µM) | 0.064 µg/mL (≈ 0.0806 µM) | 16 µg/mL (≈ 20.2 µM) | ≤ 0.008 µg/mL | ≤ 0.008 µg/mL | 0.016 µg/mL (≈ 0.0202 µM) | 32 µg/mL (≈ 40.3 µM) | – | 0.064 µg/mL (≈ 0.0806 µM) | 0.032 µg/mL (≈ 0.0403 µM) | – | 16 µg/mL (≈ 20.2 µM) | 0.016 µg/mL (≈ 0.0202 µM) | 32 µg/mL (≈ 40.3 µM) | Ratio (Staphylococcus hominis [16]): >4000; Ratio [17]: >8; Ratio (Streptococcus pyogenes [18]): >8; Ratio [19]: >8; Ratio (Streptococcus pneumoniae [20]): >8; Ratio [21]: >16000; Ratio (Streptococcus pyogenes [22]): >8; Ratio [23]: >16000; Ratio [24]: 500; Ratio (Staphylococcus hominis [25]): >4000; Ratio (Streptococcus pneumoniae [26]): 125; Ratio [27]: >8; Ratio (Streptococcus pneumoniae [28]): >8; Ratio [29]: >8 |
| CC[C@H]1OC(=O)[C@H](C)[C@@H](O[C@H]2C[C@@](C)(OC)[C@@H](O)[C@H](C)O2)[C@H](C)[C@@H](O[C@@H]2O[C@H](C)C[C@H](N(C)C)[C@H]2O)[C@](C)(OC)C[C@@H](C)C(=O)[C@H](C)[C@@H](O)[C@]1(C)O [CLARITHROMYCIN] | > 256 µg/mL | 1 µg/mL (≈ 1.34 µM) | 1 µg/mL (≈ 1.34 µM) | > 256 µg/mL | 0.032 µg/mL (≈ 0.0428 µM) | 0.032 µg/mL (≈ 0.0428 µM) | 0.25 µg/mL (≈ 0.334 µM) | > 256 µg/mL | > 256 µg/mL | > 256 µg/mL | 4 µg/mL (≈ 5.35 µM) | 2 µg/mL (≈ 2.67 µM) | > 256 µg/mL | 8 µg/mL (≈ 10.7 µM) | > 256 µg/mL | – |
